The values below come from ChEMBL document CHEMBL2029249, “N-Methyl-3-(tetrahydro-2H-pyran-4-yl)-2,3,4,9-tetrahydro-1H-carbazole-6-carboxamides as a novel class of cannabinoid receptors agonists with low CNS penetration” (Bioorg Med Chem Lett, 2012).

For data set [1], the target named is Voltage-gated inwardly rectifying potassium channel KCNH2 (Homo sapiens, UniProt Q12809).
The nature of data set [2]: Ratio of drug level in brain to plasma in rat by microdialysis assay.
For data set [3], the target named is T1, Cannabinoid receptor 1 (Homo sapiens, UniProt P21554). The experiment in a line: Agonist activity at human CB1 receptor expressed in HEK293 cells assessed as [35S]GTPgamma binding relative to WIN55212-2. The data set is classed as functional, cell-based. In a few lines:
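GTPγ35S binding on membranes from HEK293 EBNA cells stably transfected with cloned human CB1; Emax relative to WIN55,212-2 as reference agonist; means of at least three measurements.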

Data set [4] in a line: Thermodynamic solubility of the compound at pH 7.4. The settings on record: buffer.
Data set [5] is described as follows: Intrinsic clearance in human liver microsomes at 1 uM in presence of NADPH. The class given is ADME, Microsome. As to conditions: read-out: CLH. For orientation: Microsomes from liver hold many membrane-bound enzymes, among them those of drug oxidation.
For data set [6], the target named is T1, Cannabinoid receptor 1. The experiment in a line: Displacement of [3H]CP55940 from human CB1 receptor expressed in HEK293 cells. The data set is classed as cell-based.
Data set [7] in a line: Apparent permeability from apical to basal side of human Caco2 cells at 10 uM. The settings on record: Caco-2. Background: Caco-2 monolayers are a common model of the intestinal barrier.
The next data set has as its target Cannabinoid receptor 2 (Homo sapiens, UniProt P34972). Nature of the data set: Binding affinity to human CB2 receptor.
Data set [8] deals with T1, Cannabinoid receptor 1. The experiment in a line: Agonist activity at human CB1 receptor expressed in HEK293 cells assessed as [35S]GTPgamma binding. The class given is functional, cell-based.

Converted amounts (≈) assume the structure as drawn. A value given as a limit tells only on which side of the number the result lay.

T1 sequence (P21554 whole entry): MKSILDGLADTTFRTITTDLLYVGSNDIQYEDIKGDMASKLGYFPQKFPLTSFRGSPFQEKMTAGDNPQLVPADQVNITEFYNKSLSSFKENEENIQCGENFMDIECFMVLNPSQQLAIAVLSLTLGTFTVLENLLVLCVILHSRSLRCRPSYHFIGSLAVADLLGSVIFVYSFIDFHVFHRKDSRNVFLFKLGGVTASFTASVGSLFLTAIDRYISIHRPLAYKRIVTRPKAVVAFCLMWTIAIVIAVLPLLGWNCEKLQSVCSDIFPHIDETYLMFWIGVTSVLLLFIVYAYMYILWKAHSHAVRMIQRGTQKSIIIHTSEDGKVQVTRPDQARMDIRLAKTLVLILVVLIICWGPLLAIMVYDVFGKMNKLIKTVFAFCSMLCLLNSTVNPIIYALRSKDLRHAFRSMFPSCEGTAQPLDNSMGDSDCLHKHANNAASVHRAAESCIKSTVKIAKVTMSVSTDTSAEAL
Voltage-gated inwardly rectifying potassium channel KCNH2, sequence (Q12809 whole entry): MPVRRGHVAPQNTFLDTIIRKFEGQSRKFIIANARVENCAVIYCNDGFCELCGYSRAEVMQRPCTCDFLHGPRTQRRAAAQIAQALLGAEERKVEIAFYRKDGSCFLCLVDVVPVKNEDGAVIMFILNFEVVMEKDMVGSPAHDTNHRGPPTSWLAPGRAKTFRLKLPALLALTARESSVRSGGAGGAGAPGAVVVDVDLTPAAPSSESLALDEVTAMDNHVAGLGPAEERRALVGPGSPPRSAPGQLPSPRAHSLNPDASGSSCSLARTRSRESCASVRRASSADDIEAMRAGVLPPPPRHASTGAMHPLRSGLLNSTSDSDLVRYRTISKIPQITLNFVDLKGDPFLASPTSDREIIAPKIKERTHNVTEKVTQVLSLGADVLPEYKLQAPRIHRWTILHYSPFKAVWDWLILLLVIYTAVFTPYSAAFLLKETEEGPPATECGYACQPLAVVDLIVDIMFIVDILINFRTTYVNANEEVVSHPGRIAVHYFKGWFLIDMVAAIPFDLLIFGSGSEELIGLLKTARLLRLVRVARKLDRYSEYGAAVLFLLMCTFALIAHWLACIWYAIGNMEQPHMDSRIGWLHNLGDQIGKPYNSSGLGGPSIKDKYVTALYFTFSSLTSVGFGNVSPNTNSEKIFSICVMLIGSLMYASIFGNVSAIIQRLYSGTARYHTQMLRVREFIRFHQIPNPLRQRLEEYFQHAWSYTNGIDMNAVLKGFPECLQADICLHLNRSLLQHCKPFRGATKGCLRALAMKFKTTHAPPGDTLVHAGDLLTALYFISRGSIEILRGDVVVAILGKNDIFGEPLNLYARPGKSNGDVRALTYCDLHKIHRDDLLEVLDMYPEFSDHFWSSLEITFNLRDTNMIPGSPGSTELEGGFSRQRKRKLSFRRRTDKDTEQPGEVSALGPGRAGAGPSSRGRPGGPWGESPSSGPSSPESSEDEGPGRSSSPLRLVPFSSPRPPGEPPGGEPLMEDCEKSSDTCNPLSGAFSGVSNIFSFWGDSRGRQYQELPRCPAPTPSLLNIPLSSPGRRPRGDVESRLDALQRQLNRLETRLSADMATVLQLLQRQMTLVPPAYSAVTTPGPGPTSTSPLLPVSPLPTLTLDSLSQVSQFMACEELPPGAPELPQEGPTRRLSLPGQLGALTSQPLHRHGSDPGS
Cannabinoid receptor 2, sequence (P34972 whole entry): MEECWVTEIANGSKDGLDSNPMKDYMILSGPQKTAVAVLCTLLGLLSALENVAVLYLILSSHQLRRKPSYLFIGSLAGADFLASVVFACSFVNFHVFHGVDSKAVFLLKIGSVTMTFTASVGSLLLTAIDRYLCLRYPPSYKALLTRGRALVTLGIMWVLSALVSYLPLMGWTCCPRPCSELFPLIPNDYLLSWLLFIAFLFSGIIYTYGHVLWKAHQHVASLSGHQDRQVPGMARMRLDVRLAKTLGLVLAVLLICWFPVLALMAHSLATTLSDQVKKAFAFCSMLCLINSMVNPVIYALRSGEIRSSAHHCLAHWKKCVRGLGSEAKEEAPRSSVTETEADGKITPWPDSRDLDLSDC

Broadly, the IC50 is the concentration that inhibits the measured activity by half. As a reminder, the Kp is tissue or fluid exposure divided by exposure in the circulation. Broadly, the Emax is the size of the effect at its maximum, as opposed to the concentration needed. What is called thermodynamic solubility is the concentration in solution at equilibrium with solid. With `CCN(CCCC(=O)NCCO)C(=O)c1ccc2c(c1)c1c(n2C)CC[C@@H](C2CCOCC2)C1`, the concentration for half-maximal inhibition (IC50) in data set [1] is more than 33000 nM. The Kp in data set [2] is less than 0.02. Further, at Cannabinoid receptor 1 [3], the Emax came to 113%. The solubility (thermodynamic) in data set [4] was 760 µM (≈ 357 µg/mL). In addition, the microsomal CLint at 1 µM in data set [5] was 38 µL/min/mg.

The term Ki denotes a measure of affinity in units of concentration, obtained from inhibition or displacement. Lower therefore signals a stronger hold on the target. `CNC(=O)CCCN(C)C(=O)c1ccc2c(c1)c1c(n2C)CC[C@H](C2CCOCC2)C1` returned a Ki on Cannabinoid receptor 1 [6] of 576 nM. This compound showed a thermodynamic solubility in data set [4] of 1070 µM (≈ 455 µg/mL). Also, in data set [5], the microsomal CLint at 1 µM stood at 31 µL/min/mg.

As for `CCCCCOc1ccc(C(=O)c2cccc3ccccc23)c2ccccc12`, the Kp in data set [2] turned out to be 0.29. The Emax at Cannabinoid receptor 1 [3] stood at 112%.

The Papp A→B is how fast a substance crosses the layer from the apical side. `CN(C(=O)c1ccc2c(c1)c1c(n2C)CC[C@@H](C2CCOCC2)C1)[C@H](CO)CCC(=O)NCCF` showed an IC50 in [1] of more than 33000 nM. Further, the Papp A→B at 10 µM in data set [7] is 0.11 ×10⁻⁶ cm/s. In [2], the Kp turned out to be 0.025. Besides, the Emax on Cannabinoid receptor 1 [3] was determined as 118%. The compound also showed a solubility (thermodynamic) in data set [4] of 1310 µM (≈ 639 µg/mL). Besides, in data set [5], the microsomal CLint at 1 µM was 27 µL/min/mg.

As to `CCN(CC(=O)NC1CC1)C(=O)c1ccc2c(c1)c1c(n2C)CCC(C2CCOCC2)C1` (racemic), at Cannabinoid receptor 1 [3], the Emax was 106%. For the same compound, in [4], the thermodynamic solubility worked out at 36 µM (≈ 15.8 µg/mL). Besides, the microsomal CLint at 1 µM in data set [5] stood at 53 µL/min/mg.

The term EC50 denotes the concentration needed to bring the measured effect to its halfway point. On to `CN(CC(=O)NC1CC1)C(=O)c1ccc2c(c1)c1c(n2C)CC[C@H](C2CCOCC2)C1`, for which the Ki amounted to 177 nM at Cannabinoid receptor 1 [6] and 49.1 nM at Cannabinoid receptor 2. The Emax at Cannabinoid receptor 1 [3] came out at 111%. For the same compound, the solubility (thermodynamic) in [4] amounted to 63 µM (≈ 26.7 µg/mL). In addition, on Cannabinoid receptor 1 [8], the EC50 came out at 446 nM. In addition, in data set [5], the microsomal CLint at 1 µM stood at 38 µL/min/mg.

`CN(CCCC(=O)NCCO)C(=O)c1ccc2c(c1)c1c(n2C)CC[C@@H](C2CCOCC2)C1`: on Cannabinoid receptor 1 [3], the Emax turned out to be 120%. The thermodynamic solubility in data set [4] was 2490 µM (≈ 1130 µg/mL). In addition, in data set [5], the microsomal CLint at 1 µM turned out to be 17 µL/min/mg.

On to `CONC(=O)CCCN(C)C(=O)c1ccc2c(c1)c1c(n2C)CC[C@@H](C2CCOCC2)C1`, for which the IC50 in data set [1] is more than 33000 nM. The Emax on Cannabinoid receptor 1 [3] is 104%. In [4], this compound displayed a solubility (thermodynamic) of 1330 µM (≈ 587 µg/mL). Also, the microsomal CLint at 1 µM in data set [5] turned out to be 36 µL/min/mg.

Regarding `CCN(CC(=O)NC1CC1)C(=O)c1ccc2c(c1)c1c(n2C)CC[C@H](C2CCOCC2)C1`, on Cannabinoid receptor 1 [6], the Ki amounted to 17.3 nM. The Emax at Cannabinoid receptor 1 [3] amounted to 106%. Further, the solubility (thermodynamic) in [4] stood at 49 µM (≈ 21.4 µg/mL). Moreover, the EC50 on Cannabinoid receptor 1 [8] stood at 24.2 nM.

`Cn1c2c(c3cc(C(=O)NCCCC(=O)NC4CC4)ccc31)CC(C1CCOCC1)CC2` (configuration not stated) gave an IC50 in data set [1] of more than 31000 nM. In [4], the thermodynamic solubility is 1 µM (≈ 0.438 µg/mL). In [5], the microsomal CLint at 1 µM came out at 47 µL/min/mg.

At Cannabinoid receptor 1 [6], `CCN(CC(=O)NC1CC1)C(=O)c1ccc2c(c1)c1c(n2C)CC[C@@H](C2CCOCC2)C1` showed a Ki of 4.2 nM. For the same compound, the Papp A→B at 10 µM in data set [7] came out at 23 ×10⁻⁶ cm/s. Also, in data set [2], the Kp amounted to 0.09. Besides, the maximum response (Emax) on Cannabinoid receptor 1 [3] came out at 106%. Besides, the thermodynamic solubility in [4] is 30 µM (≈ 13.1 µg/mL). The EC50 on Cannabinoid receptor 1 [8] was 1.9 nM. Besides, the microsomal CLint at 1 µM in data set [5] worked out at 36 µL/min/mg.

With `CN(CC(=O)NC1CC1)C(=O)c1ccc2c(c1)c1c(n2C)CCC(C2CCOCC2)C1` (racemic), the Emax at Cannabinoid receptor 1 [3] turned out to be 121%. At Cannabinoid receptor 2, affinity was put at a Ki of 26.3 nM. The solubility (thermodynamic) in [4] was determined as 108 µM (≈ 45.7 µg/mL). The microsomal CLint at 1 µM in [5] was determined as 37 µL/min/mg.

In turn, `CN(CCC(=O)NC1CC1)C(=O)c1ccc2c(c1)c1c(n2C)CCC(C2CCOCC2)C1` (configuration not stated) yielded a solubility (thermodynamic) in [4] of 523 µM (≈ 229 µg/mL).

As for `CCS(=O)(=O)n1c2c(c3cc(C(=O)N4CCC(C)CC4)ccc31)CN(C1CCOCC1)CC2`, the Papp A→B at 10 µM in data set [7] came out at 13 ×10⁻⁶ cm/s. In data set [2], the Kp came to 0.07. On Cannabinoid receptor 1 [3], the Emax amounted to 120%. This compound also returned a thermodynamic solubility in [4] of more than 1030 µM.

For the compound `CN(CC(=O)NC1CC1)C(=O)c1ccc2c(c1)c1c(n2C)CC[C@@H](C2CCOCC2)C1`, the values for the Ki on Cannabinoid receptor 1 [6] and on Cannabinoid receptor 2 were 24.5 nM and 21.5 nM, respectively. In addition, in [7], the Papp A→B at 10 µM amounted to 27 ×10⁻⁶ cm/s. For the same compound, the Kp in data set [2] turned out to be 0.024. In addition, the Emax at Cannabinoid receptor 1 [3] is 116%. Besides, in [4], the thermodynamic solubility is 86 µM (≈ 36.4 µg/mL). For the same compound, the EC50 at Cannabinoid receptor 1 [8] is 39.9 nM. Moreover, the microsomal CLint at 1 µM in data set [5] stood at 30 µL/min/mg.

Consider `CN(CCCC(=O)NCC#N)C(=O)c1ccc2c(c1)c1c(n2C)CC[C@@H](C2CCOCC2)C1`, for which the Emax at Cannabinoid receptor 1 [3] stood at 110%. In addition, in data set [4], the solubility (thermodynamic) is 300 µM (≈ 135 µg/mL). Further, the microsomal CLint at 1 µM in data set [5] was 42 µL/min/mg.

Turning to `CN(CCCC(=O)NCCF)C(=O)c1ccc2c(c1)c1c(n2C)CC[C@@H](C2CCOCC2)C1`, in data set [2], the Kp worked out at 0.02. For the same compound, the Emax on Cannabinoid receptor 1 [3] was 108%. This compound yielded a solubility (thermodynamic) in [4] of 470 µM (≈ 215 µg/mL). Further, the EC50 on Cannabinoid receptor 1 [8] worked out at 12.9 nM. Further, the microsomal CLint at 1 µM in [5] came out at 50 µL/min/mg.

As to `Cc1c(C(=O)c2cccc3ccccc23)c2cccc3c2n1[C@H](CN1CCOCC1)CO3` [WIN-552122], in data set [2], the Kp was found to be 2.3. Further, the solubility (thermodynamic) in [4] worked out at 2 µM (≈ 0.853 µg/mL).

On to `CN(CCCC(=O)NC1CC1)C(=O)c1ccc2c(c1)c1c(n2C)CCC(C2CCOCC2)C1` (configuration not stated), for which the Emax on Cannabinoid receptor 1 [3] was found to be 113%. The compound also had a solubility (thermodynamic) in [4] of 444 µM (≈ 201 µg/mL). Besides, in [5], the microsomal CLint at 1 µM came out at 73 µL/min/mg.

`CNC(=O)CCCN(C)C(=O)c1ccc2c(c1)c1c(n2C)CCC(C2CCOCC2)C1` (racemic): at Cannabinoid receptor 1 [3], the Emax came out at 121%. In data set [4], the thermodynamic solubility came to 1550 µM (≈ 660 µg/mL). Further, the microsomal CLint at 1 µM in data set [5] worked out at 27 µL/min/mg.

Turning to `CCN(CC(=O)NCCF)C(=O)c1ccc2c(c1)c1c(n2C)CC[C@@H](C2CCOCC2)C1`, the Kp in data set [2] came to 0.068. Besides, the Emax at Cannabinoid receptor 1 [3] amounted to 107%. In data set [4], this compound came in with a solubility (thermodynamic) of 71 µM (≈ 31.5 µg/mL). Also, the EC50 at Cannabinoid receptor 1 [8] stood at 9.8 nM. Also, in [5], the microsomal CLint at 1 µM was 33 µL/min/mg.

With `CCN(CCCC(=O)NC1CC1)C(=O)c1ccc2c(c1)c1c(n2C)CCC(C2CCOCC2)C1` (configuration not stated), the Emax at Cannabinoid receptor 1 [3] was determined as 114%. The thermodynamic solubility in data set [4] worked out at 224 µM (≈ 104 µg/mL). Also, the concentration for a half-maximal effect (EC50) on Cannabinoid receptor 1 [8] worked out at 2.9 nM. The microsomal CLint at 1 µM in data set [5] came out at 143 µL/min/mg.

In the case of `CCNC(=O)CC[C@@H](CO)N(C)C(=O)c1ccc2c(c1)c1c(n2C)CC[C@@H](C2CCOCC2)C1`, the Kp in [2] came out at 0.011. Also, the Emax on Cannabinoid receptor 1 [3] came out at 126%. The microsomal CLint at 1 µM in data set [5] worked out at 21 µL/min/mg.

For `CN(CCCC(=O)NC1COC1)C(=O)c1ccc2c(c1)c1c(n2C)CC[C@@H](C2CCOCC2)C1`, the Kp in data set [2] is 0.019. For the same compound, the Emax at Cannabinoid receptor 1 [3] was determined as 116%. Moreover, the solubility (thermodynamic) in [4] came out at 1670 µM (≈ 781 µg/mL). Further, the EC50 on Cannabinoid receptor 1 [8] was 43.7 nM. Moreover, the microsomal CLint at 1 µM in data set [5] was found to be 29 µL/min/mg.

`CNC(=O)CC[C@@H](CO)N(C)C(=O)c1ccc2c(c1)c1c(n2C)CC[C@@H](C2CCOCC2)C1`: the IC50 in data set [1] is more than 33000 nM. Also, the Papp A→B at 10 µM in [7] is 0.15 ×10⁻⁶ cm/s. Moreover, the Kp in data set [2] is less than 0.02. Further, the Emax at Cannabinoid receptor 1 [3] turned out to be 124%. The solubility (thermodynamic) in data set [4] was more than 3000 µM. In addition, the microsomal CLint at 1 µM in data set [5] was determined as 15 µL/min/mg.
